Test results taken from PMC10670441 (ACS chemical neuroscience, 2023).

Legend:
[1] = tested on: DAT; conditions: cited from earlier work; for EC50: DAT releasing agent
[2] = target: human serotonin transporter (hSERT) (Homo sapiens, UniProt P31645); test: Inhibition of APP+ uptake in hSERT-expressing HEK293 cells; type: cell-based; conditions: inhibition of APP+ (5 μM) uptake
Method in brief: (§1)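 Flp-In T-REx HEK293 lines stably carrying hDAT or hSERT, DsRED-transfected, doxycycline-induced (1μg/mL) for three days. Under perfusion in pH 7.3 HEPES-glucose buffer: 10 s buffer, 40 s compound, 30 s APP⁺ (3 μM hDAT; 5 μM hSERT) plus compound. Imaging at ex 460/em 535/50 nm. End-point fluorescence averaged over 30–60 cells per well, one concentration per well, normalised to compound-free wells (≥4 wells/concentration). Dose-response inhibition fit gives IC50.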

[3] = target: human dopamine transporter (hDAT) (Homo sapiens, UniProt Q01959); test: Inhibition of APP+ uptake in hDAT-expressing HEK293 cells; type: cell-based; conditions: for IC50: hDAT, inhibition of APP+ (3 μM) uptake; for DAT Selectivity: SERT IC50 value ÷ DAT IC50 value
Method in brief: as §1

[4] = tested on: DAT; conditions: binding at DAT; cited from earlier work

human dopamine transporter (hDAT), sequence (Q01959 whole entry): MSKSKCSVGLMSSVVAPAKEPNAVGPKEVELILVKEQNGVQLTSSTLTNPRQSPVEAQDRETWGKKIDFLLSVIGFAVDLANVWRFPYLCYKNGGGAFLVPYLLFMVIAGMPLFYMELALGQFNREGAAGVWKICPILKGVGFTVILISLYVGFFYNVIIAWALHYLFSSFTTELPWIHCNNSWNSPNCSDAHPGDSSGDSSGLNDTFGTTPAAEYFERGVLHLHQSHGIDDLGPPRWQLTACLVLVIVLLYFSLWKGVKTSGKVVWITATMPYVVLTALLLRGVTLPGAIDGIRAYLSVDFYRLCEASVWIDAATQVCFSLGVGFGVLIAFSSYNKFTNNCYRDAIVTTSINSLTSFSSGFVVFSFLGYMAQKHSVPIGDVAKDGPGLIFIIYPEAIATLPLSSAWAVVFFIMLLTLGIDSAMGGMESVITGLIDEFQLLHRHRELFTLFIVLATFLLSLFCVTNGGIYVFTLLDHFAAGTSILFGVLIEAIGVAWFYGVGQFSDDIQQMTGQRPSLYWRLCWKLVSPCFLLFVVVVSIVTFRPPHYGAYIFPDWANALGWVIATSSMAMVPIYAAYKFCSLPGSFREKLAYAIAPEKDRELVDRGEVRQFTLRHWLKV
human serotonin transporter (hSERT), sequence (P31645 whole entry, the tested form may be a part): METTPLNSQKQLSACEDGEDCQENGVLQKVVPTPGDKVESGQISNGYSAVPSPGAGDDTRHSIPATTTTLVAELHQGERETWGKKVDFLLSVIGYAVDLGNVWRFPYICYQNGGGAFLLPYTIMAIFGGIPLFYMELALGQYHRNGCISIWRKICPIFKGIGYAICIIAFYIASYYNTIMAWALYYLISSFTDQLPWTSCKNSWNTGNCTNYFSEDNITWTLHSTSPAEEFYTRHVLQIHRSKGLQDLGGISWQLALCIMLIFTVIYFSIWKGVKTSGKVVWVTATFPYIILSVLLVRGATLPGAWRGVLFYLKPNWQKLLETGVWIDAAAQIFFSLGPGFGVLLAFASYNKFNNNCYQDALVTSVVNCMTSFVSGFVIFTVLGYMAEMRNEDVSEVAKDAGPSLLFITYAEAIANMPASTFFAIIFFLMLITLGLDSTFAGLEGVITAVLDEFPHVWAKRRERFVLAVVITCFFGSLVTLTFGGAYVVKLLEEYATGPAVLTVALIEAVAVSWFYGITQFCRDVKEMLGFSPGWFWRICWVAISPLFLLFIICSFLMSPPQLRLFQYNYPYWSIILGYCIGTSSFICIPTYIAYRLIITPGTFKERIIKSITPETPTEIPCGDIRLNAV

SMILES | IC50 [2] [nM] | IC50 [3] [nM] | DAT Selectivity [3] [fold] | other results
CNC(C)C(=O)c1ccc(C(F)(F)F)cc1 (centres unmarked) [4-CF3 10, 4-CF3 methcathinone] | – | – | – | EC50 [1]: 2710 nM
CCCCC(C(=O)c1ccc(C)cc1)N1CCCC1.Cl (stereo not drawn) [4-CH3 α-PHP (4), 1-(4-Methylphenyl)-2-pyrrolidin-1-yl)hexanone Hydrochloride] | 10200 | 124 | – | –
CCCC(C(=O)c1ccc(C(F)(F)F)cc1)N1CCCC1 (centres unmarked) [4-CF3 analogue of 2] | – | – | – | fold lower affinity at DAT than 2 [4]: > 300 fold
CCCCC(C(=O)c1ccc(CC)cc1)N1CCCC1.Cl (stereo not drawn) [4-CH2CH3 α-PHP (6), 1-(4-Ethylphenyl)-2-(pyrrolidin-1-yl)hexanone Hydrochloride] | 9830 | 247 | 40 | –
CCCCC(C(=O)c1ccc(Cl)cc1)N1CCCC1.Cl (stereo not drawn) [4-Cl α-PHP (7), 1-(4-Chlorophenyl)-2-(pyrrolidin-1-yl)hexanone Hydrochloride] | 10100 | 184 | 55 | –
CCCCC(C(=O)c1ccc(C)cc1)N1CCCC1.Cl (stereo not drawn) [4-CH3 α-PHP (4)] | – | – | 83 | –
CCCCC(C(=O)c1ccc(OC)cc1)N1CCCC1.Cl (stereo not drawn) [4-OCH3 α-PHP (5), 1-(4-Methoxyphenyl)-2-(pyrrolidin-1-yl)hexanone Hydrochloride] | 15200 | 75 | 200 | –
CNC(C)C(=O)c1ccc(OC)cc1 (centres unmarked) [4-OCH3 10] | – | – | – | fold lower potency as a releasing agent than its parent, 10 ([1]; DAT release): 40 fold; SERT versus DAT selectivity ([1]; releasing agent): 4 fold
CNC(C)C(=O)c1ccccc1 (centres unmarked) [Compound 10, methcathinone] | – | – | – | EC50 [1]: 13.5 nM
CCCCC(C(=O)c1ccc(C(F)(F)F)cc1)N1CCCC1.Cl (stereo not drawn) [4-CF3 α-PHP (9), 1-(4-Trifluoromethylphenyl)-2-pyrrolidin-1-yl)hexanone Hydrochloride] | 5790 | 7500 | – | –
CCCCC(C(=O)c1ccc(Br)cc1)N1CCCC1.Cl (stereo not drawn) [4-Br α-PHP (8), 1-(4-Bromophenyl)-2-(pyrrolidin-1-yl)hexanone Hydrochloride] | 3610 | 127 | 28 | –
CCCCC(C(=O)c1ccc(C(F)(F)F)cc1)N1CCCC1.Cl (stereo not drawn) [4-CF3 α-PHP (9)] | – | – | 0.8 | –
CCCCC(C(=O)c1ccccc1)N1CCCC1 (stereo not drawn) [α-PHP (1), 1-phenyl-2-(pyrrolidin-1-yl)hexanone] | > 30000 | 97 | >300 | –
